# Source: PubChem (Sanford-Burnham Center for Chemical Genomics)
# This is a sample that favours compounds with a hit; in the whole collection about 0.77% have one here.
# mIAP inh = mouse IAP inhibition; AID 2806; actives 0.2% (n = 330,000); inhibition, % at 10 µM; purified mouse IAP, CDP-Star luminescence, 30 min;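 active = inhibition of at least 40% at 10 µM in the primary screen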;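 also: plate controls were DMSO with enzyme for no effect and no enzyme wells for full effect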
# mIAP act = mouse IAP activation | activation factor at 10 µM | muIAP, CDP-Star luminescence, 30 min; active compounds read high; 1 = vehicle-only enzyme signal, 0 = enzyme-free wells | actives 0.24% (n = 330,000);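 active = activation factor of at least 2 at 20 µM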
#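 System: mouse IAP enzyme. Reagent: CDP-Star chemiluminescent phosphatase substrate. Benchmarks: DMSO wells, no-enzyme wells. Times: 30 min enzyme-substrate-compound incubation at room temperature. Detection: luminescence from enzymatic CDP-Star hydrolysis. Doses: test compounds delivered from DMSO solution.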
# hIAP activ = increases human intestinal alkaline phosphatase activity | P09923 | purified human IAP, CDP-Star luminescence, 30 min; active compounds read high; 1 = vehicle-only enzyme, 0 = enzyme-free background | activation factor at 10 µM | actives 0.16% (n = 330,000) | AID 2524;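 active = activation factor of the enzyme at least 2-fold when tested at 20 µM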
# Target sequence (P09923 whole entry, looked up): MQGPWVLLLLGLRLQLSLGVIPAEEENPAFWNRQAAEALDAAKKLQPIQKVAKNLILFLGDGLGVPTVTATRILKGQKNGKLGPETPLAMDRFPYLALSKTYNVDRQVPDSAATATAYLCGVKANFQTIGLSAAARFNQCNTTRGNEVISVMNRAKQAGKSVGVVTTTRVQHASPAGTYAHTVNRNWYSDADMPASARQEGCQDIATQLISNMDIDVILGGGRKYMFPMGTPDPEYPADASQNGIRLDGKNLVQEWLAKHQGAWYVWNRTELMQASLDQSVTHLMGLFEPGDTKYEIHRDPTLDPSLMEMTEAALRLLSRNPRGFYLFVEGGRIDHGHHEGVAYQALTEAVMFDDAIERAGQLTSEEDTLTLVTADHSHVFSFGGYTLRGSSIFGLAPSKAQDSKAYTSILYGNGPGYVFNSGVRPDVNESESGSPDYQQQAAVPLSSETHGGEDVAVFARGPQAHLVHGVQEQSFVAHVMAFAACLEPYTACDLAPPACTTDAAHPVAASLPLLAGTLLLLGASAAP
# bIAP activator = increases bovine intestinal alkaline phosphatase activity | activation factor at 20 µM | AID 1016 | purified bovine IAP, CDP-star luminescence, 30 min; active compounds read high; fold of DMSO-control signal, blank-subtracted | actives 0.17% (n = 200,000);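 active = activation factor of 2 or more at 20 µM, a signal rise over negative controls twice the positive control's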
# bIAP inh = intestinal alkaline phosphatase (bovine) inhibition; purified bovine IAP, CDP-star luminescence, 30 min; inhibition, % at 20 µM; 190,000 tested, under 10 active; AID 1019;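 active = over 50% inhibition of intestinal alkaline phosphatase at 20 µM in the single-dose screen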
#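 System: purified bovine intestinal alkaline phosphatase (IAP) enzyme; Input: IAP diluted 1/65,000,000 in the well; Measured by: CDP-star luminescence signal; Compound dosing: 20 µM single dose; Incubation: 30 min reaction at room temperature.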
# hIAP inh = human IAP inhibition; P09923; purified IAP, CDP-Star luminescence, 30 min; inhibition, % at 10 µM; actives 0.12% (n = 330,000); AID 2544;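 active = inhibition reaching a set limit with compound at 10 µM in the primary screen, cut at about 35% in these data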;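 also: plate controls were DMSO wells with enzyme for no effect and no-enzyme buffer wells for full effect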
# * = called active by the depositor; i = inactive; · = not tested or not shown.
SMILES,mIAP inh,mIAP act,hIAP activ,bIAP activator,bIAP inh,hIAP inh
CC(C)CCNC(=O)c1ccc2c(SCC(=O)O)c3c(nc2c1)CCCC3,7,0.93,0.94,2.4*,-139,6
CC1=C(C#N)C(=O)N(C2CCS(=O)(=O)C2)C(=O)/C1=C\c1ccco1 (stereo unspecified),47*,0.53,1.1,·,·,-8
O=C(CCCc1ccccc1)Nc1ccnn1C1CCN(Cc2ccccn2)CC1,-2,1,1.2,·,·,-18
CC(C)c1ccc(C(C)NC(=S)NC2CCCCC2)cc1 (stereo unspecified),-116,2.2*,1.5,·,·,-46
COc1ccc(Cl)c(N2CCN(CCCNC(=O)Nc3ccc(C)cc3)CC2)c1,-79,1.8,0.86,2.2*,-119,14
Cc1ccc(NC(=O)NCCSc2ccc(C)cc2)cc1,-154,2.5*,1.2,1,-5,-19
C=CCN1C(=O)/C(=C/c2ccc(-c3ccc(F)cc3)o2)SC1=S,36,0.64,0.63,·,·,37*
C[C@H](CO)N1C[C@H](C)[C@H](CN(C)S(=O)(=O)c2cn(C)cn2)Oc2ccc(NC(=O)Nc3ccc(C(F)(F)F)cc3)cc2CC1=O,-169,2.7*,1.1,·,·,-8
CC(NC(=O)COc1ccccc1)C(=O)NCc1ccccc1Cl (stereo unspecified),3,0.97,0.94,·,·,6
CC(NC(=O)C1CCN(S(=O)(=O)c2cccs2)CC1)c1cccc(Cl)c1 (stereo unspecified),-14,1.1,0.99,·,·,1
O=C(NC1CCN(C(=O)Nc2cccc(Cl)c2)CC1)C1CCCCC1,-9,1.1,1.2,·,·,-17
CC(C)CNC(=S)NC1CC2CCCC(C1)N2Cc1cccs1 (stereo unspecified),-163,2.6*,0.99,1.1,-14,1
c1ccc(-c2c(-c3ccccc3)n(Cc3ccco3)c3ncnc(NCCCn4ccnc4)c23)cc1,-7,1.1,0.97,49*,i,3
Cc1cc(C)nc(/N=C(\N)Nc2ccc(-c3ccccc3)cc2)n1,-50,1.5,1.3,3.7*,-267,-34
Cc1ccc(-n2cnc3cc(NCc4cccs4)ccc32)cc1,2,0.98,1,22*,i,-3
O=C(/C=C/c1ccccc1)OCc1cnc(Cl)s1,-8,1.1,0.87,0.8,20,13
CCCCC(=O)c1ccc(O)cc1,6,0.94,0.96,0.9,12,4
CC1COC(c2cccn2Cc2ccccc2Cl)=N1 (stereo unspecified),1,0.99,0.86,1,2,14
COc1cccc(NC(=O)C2CCN(S(=O)(=O)c3ccc4c(c3)OCCO4)CC2)c1,-49,1.5,0.84,2.5*,-152,16
Cc1ccc(N(Cc2ccccc2)C(=O)CN2C(=O)NC3(CCCC3)C2=O)cc1,4,0.96,1,·,·,-3
c1csc(-c2noc(CN3CCc4sccc4C3)n2)c1,0,1,0.94,1,-2,6
O=C(Nc1cc(Cl)cc(Cl)c1)C1CCC(=O)N1Cc1ccccc1Cl (stereo unspecified),-104,2*,0.98,1.1,-6,2
CCN(CC(=O)NC1CCS(=O)(=O)C1)c1ccc(S(=O)(=O)N(CC)CC)cc1[N+](=O)[O-] (stereo unspecified),0,1,1.1,·,·,-5
O=C1c2ccccc2S(=O)(=O)c2cc(N3CCc4ccccc4C3)ccc21,43*,0.57,0.92,·,·,8
CCOC1=C/C(=C/c2c(N)n3nc(CC(=O)N4CCCCC4)sc3nc2=O)C=CC1=O,10,0.9,0.78,·,·,22
SMILES,mIAP inh,mIAP act,hIAP activ,bIAP activator,bIAP inh,hIAP inh
COc1ccc(CNC(=O)CSCc2cnn(-c3ccccc3)c2-n2cccc2)cc1,-5,1,1.1,2.5*,-146,-15
CCOC(=O)/C=C/c1ccc2c(c1)S(=O)(=O)N(c1cccc(OC)c1)[C@H]2CC(=O)OCC,-3,1,0.83,·,·,17
C=CCNC(=O)/C=C/c1c(F)cccc1Cl,-5,1.1,1,2.7*,-169,-3
Cc1[nH]c2ccc(-c3nnc(SCC(=O)c4ccc(F)cc4)o3)cc2c1C,57*,0.43,1.2,1,2,-18
COc1ccc(N(CC(=O)Nc2ccc(Cc3ccncc3)cc2)S(=O)(=O)c2ccccc2)cc1,-135,2.4*,1.2,·,·,-22
NC1=NC2(CCCCC2)N=C(Nc2ccc(Br)cc2)N1,-327,4.3*,0.95,0.9,8,5
CC(=O)OCCCN1c2ccccc2Nc2nnc(-c3ccccc3)cc21,-250,3.5*,1,28*,i,-2
CCOC(=O)c1ccc(NC(=S)NC2CCCC2)cc1,-121,2.2*,0.93,1,1,7
O=C(CSC(=S)N1CCN(c2ccccc2)CC1)Nc1nc(-c2ccccc2)c(-c2ccccc2)o1,9,0.91,1.1,2.2*,-123,-11
O=C(Nc1cccc(S(=O)(=O)N2CCCC2)c1)c1cc(-c2ccccn2)nc2ccccc12,16,0.84,0.99,1.1,-5,1
CSc1nc(-c2ccco2)nn1S(=O)(=O)c1ccccc1,1,0.99,0.91,0.9,9,9
Cn1c(CCN2CCCCC2)nc2cc(NC(=O)NC3CCCCC3)ccc21,-12,1.1,1.1,1.8,-77,-10
Cn1c(CNC(=O)CNC(=O)c2ccccc2F)cc(=O)n(C)c1=O,3,0.97,0.92,·,·,8
CCc1cccc(NC(=O)CCNS(=O)(=O)c2ccc3[nH]c(=O)oc3c2)c1,19,0.81,0.87,·,·,13
O=C(Cc1csc(-c2ccccc2)n1)Nc1ccc(C(F)(F)F)cc1,1,0.99,1,0.8,16,-4
Cn1c(=O)c2c(nc(N/N=C/c3ccco3)n2C)n(C)c1=O,6,0.94,1.4,2.1*,-108,-35
S=C(NCc1ccccc1)Nc1ccc(Oc2ccccc2)cc1,-277,3.8*,1.1,·,·,-12
NC(=S)NN=Cc1ccc(-c2ccc(S(=O)(=O)Nc3ncccn3)cc2)o1,42*,0.58,1.2,·,·,-16
O=C(OCC(=O)N1CCOCC1)c1cc(=O)[nH]c2ccccc12,1,0.99,1.2,·,·,-15
N#Cc1ccc(/C=N/NC(=S)Nc2ccc(S(=O)(=O)N3CCOCC3)cc2)cc1,17,0.83,1,·,·,0
CCCCn1c(N)c(N(CCOC)C(=O)c2ccc(-c3ccc(C(C)=O)cc3)o2)c(=O)[nH]c1=O,8,0.92,1.1,·,·,-8
